Values after ≈ are worked out from the molar mass of the structure shown.
Assays:
[1] = test system: Mycobacterium tuberculosis; assay: Antimycobacterial activity against Mycobacterium tuberculosis MT1K ISO-R33 mutant expressing VV16 plasmid by colorimetric resazurin microtiter assay; type: functional
Procedure, shortened: (§1)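 Resazurin colorimetric microtiter MIC in 7H9-ADC broth with 2% DMSO at 37°C; strains carry empty pVV16 or pVVethA complementation vector; ISO tested up to 40 μg/ml, highest soluble level.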

[2] = test system: Mycobacterium tuberculosis; assay: Ratio of MIC for Mycobacterium tuberculosis H37Rv overexpressing ethR gene to MIC for wild-type Mycobacterium tuberculosis H37Rv expressing VV16 plasmid; type: functional
Procedure, shortened: (§2)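 Ratio of resazurin microtiter MICs in 7H9-ADC broth for H37Rv carrying pVVethR or pVVethA versus empty pVV16; ethA strain run at 32°C, ethR at 37°C.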

[3] = test system: Mycobacterium tuberculosis; assay: Ratio of MIC for wild-type Mycobacterium tuberculosis H37Rv expressing VV16 plasmid to MIC for Mycobacterium tuberculosis H37Rv overexpressing ethA gene; type: functional; procedure, shortened: as §2
[4] = test system: Mycobacterium tuberculosis; assay: Antimycobacterial activity against Mycobacterium tuberculosis MT1K ISO-R22 mutant overexpressing ethA gene by colorimetric resazurin microtiter assay; type: functional; procedure, shortened: as §1
[5] = test system: Mycobacterium tuberculosis; assay: Antimycobacterial activity against Mycobacterium tuberculosis MT1K ISO-R22 mutant expressing VV16 plasmid by colorimetric resazurin microtiter assay; type: functional; procedure, shortened: as §1
[6] = test system: Mycobacterium tuberculosis; assay: microbe, parasite or virus in culture; details: H37Rv ATCC 25618
[7] = test system: Mycobacterium tuberculosis; assay: Antimycobacterial activity against Mycobacterium tuberculosis H37Rv ATCC 25618 overexpressing ethR gene by colorimetric resazurin microtiter assay; type: functional
Procedure, shortened: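 Resazurin colorimetric microtiter MIC in 7H9-ADC broth at 37°C, for H37Rv carrying ethR on pVV vector; ISO tested up to 40 μg/ml, the solubility limit.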

[8] = test system: Mycobacterium tuberculosis; assay: Antimycobacterial activity against Mycobacterium tuberculosis MT1K ISO-R33 mutant overexpressing ethA gene by colorimetric resazurin microtiter assay; type: functional; procedure, shortened: as §1

CC(C)CCOc1ccc(NC(=S)Nc2ccc(OCCC(C)C)cc2)cc1 [TIOCARLIDE]
MIC [1]: >40 µg/mL
fold change (FC) [2]: 8
fold change (FC) [3]: 2
MIC [4]: 5 µg/mL (≈ 12.5 µM)
MIC [5]: >40 µg/mL
MIC [6]: 2.5 µg/mL (≈ 6.24 µM)
MIC [7]: > 40 µg/mL
MIC [8]: 5 µg/mL (≈ 12.5 µM)

Source: ChEMBL document CHEMBL1137655, “Isoxyl activation is required for bacteriostatic activity against Mycobacterium tuberculosis” (2007)
